Molecules are shown by their SMILES. Calls of active or inactive are those of the source. No cut-off for these calls is given here.

Test [1] is described as follows: Inhibition of Mucor hiemalis endo-beta-N-acetylglucosaminidase after 5 mins by HPAEC-PED method. Put shortly:
(§1)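 Man9GlcNAc2Asn (500 μM) as substrate in 50 mM phosphate buffer pH 6.5. Limited enzyme is incubated with or without serial dilutions of thiazoline at 30°C for 5 min. Reaction stopped by heating at 100°C for 3 min. Man9GlcNAc hydrolysis product quantified by HPAEC-PED.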

In test [2] the target is T1, Endo-beta-N-acetylglucosaminidase (Arthrobacter protophormiae, UniProt Q9ZB22).
T1 sequence (Q9ZB22 whole entry): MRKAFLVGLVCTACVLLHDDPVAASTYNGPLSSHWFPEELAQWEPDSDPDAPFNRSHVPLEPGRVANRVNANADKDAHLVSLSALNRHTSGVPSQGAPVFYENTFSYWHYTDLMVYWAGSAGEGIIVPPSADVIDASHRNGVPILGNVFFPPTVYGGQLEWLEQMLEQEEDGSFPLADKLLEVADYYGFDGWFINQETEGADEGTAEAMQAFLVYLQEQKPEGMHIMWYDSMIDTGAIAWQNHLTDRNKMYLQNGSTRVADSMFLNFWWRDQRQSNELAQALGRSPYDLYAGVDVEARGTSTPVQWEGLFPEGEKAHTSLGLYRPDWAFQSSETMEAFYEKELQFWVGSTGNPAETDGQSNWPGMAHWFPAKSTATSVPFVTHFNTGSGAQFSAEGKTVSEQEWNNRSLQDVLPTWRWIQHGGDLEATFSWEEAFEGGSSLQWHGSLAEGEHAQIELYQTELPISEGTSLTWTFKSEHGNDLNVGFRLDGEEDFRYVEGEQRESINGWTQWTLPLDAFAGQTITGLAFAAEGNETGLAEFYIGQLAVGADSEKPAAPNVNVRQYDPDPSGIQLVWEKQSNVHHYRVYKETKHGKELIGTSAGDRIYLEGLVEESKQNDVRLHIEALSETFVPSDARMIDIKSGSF
Nature of the test: Inhibition of Arthrobacter protophormiae endo-beta-N-acetylglucosaminidase after 5 mins by HPAEC-PED method. The arrangement: species or system Glutamicibacter protophormiae. Put shortly: as §1

In test [3] the test system is Flavobacterium sp. Nature of the test: Inhibition of Flavobacterium sp. endo-beta-N-acetylglucosaminidase at 100 uM after 5 mins by HPAEC-PED method. Put shortly:
(§2)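 Endo-Fsp assay uses Man5GlcNAc2Asn as substrate in 50 mM phosphate buffer pH 6.5. Limited enzyme is incubated with or without thiazoline at 30°C for 5 min, then heated at 100°C for 3 min to stop. Hydrolytic product quantified by HPAEC-PED.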

The target in test [4] is T2, Cytosolic endo-beta-N-acetylglucosaminidase (Homo sapiens, UniProt Q8NFI3).
T2 sequence (Q8NFI3 whole entry): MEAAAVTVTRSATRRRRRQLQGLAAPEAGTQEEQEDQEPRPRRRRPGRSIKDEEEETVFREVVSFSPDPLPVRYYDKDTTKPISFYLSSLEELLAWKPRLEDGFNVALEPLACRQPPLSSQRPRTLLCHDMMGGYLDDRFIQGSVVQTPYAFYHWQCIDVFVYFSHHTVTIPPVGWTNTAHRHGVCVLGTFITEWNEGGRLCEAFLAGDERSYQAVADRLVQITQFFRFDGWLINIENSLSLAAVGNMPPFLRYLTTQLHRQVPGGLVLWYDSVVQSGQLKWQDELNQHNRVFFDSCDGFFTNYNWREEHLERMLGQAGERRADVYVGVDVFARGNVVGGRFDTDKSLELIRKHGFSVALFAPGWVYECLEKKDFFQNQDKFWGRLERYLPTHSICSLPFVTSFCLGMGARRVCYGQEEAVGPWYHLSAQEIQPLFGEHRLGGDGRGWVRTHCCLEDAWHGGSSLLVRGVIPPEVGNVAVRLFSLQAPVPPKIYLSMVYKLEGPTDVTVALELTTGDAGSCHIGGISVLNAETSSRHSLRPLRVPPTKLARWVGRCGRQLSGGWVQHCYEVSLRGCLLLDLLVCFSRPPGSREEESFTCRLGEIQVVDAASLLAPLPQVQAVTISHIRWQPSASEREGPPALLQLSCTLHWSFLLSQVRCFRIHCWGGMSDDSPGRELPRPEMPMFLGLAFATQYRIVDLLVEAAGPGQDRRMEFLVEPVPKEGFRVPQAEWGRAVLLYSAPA
Nature of the test: Inhibition of human endo-beta-N-acetylglucosaminidase expressed in Hek293 cells after 3 mins. The class given is cell-based. Put shortly: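 Enzyme source: HEK293 cells transfected with pcDNA-hENGase, extracted 48 h later in Hepes-KOH pH 7.0 with protease inhibitors. The 100,000 × g soluble fraction was assayed in 40 mM Mes-NaOH pH 6.1 with 1 μM Man9GlcNAc2-PA and inhibitor from 10 mM to 0.1 μM, 3 min at 37°C. Reaction stopped by boiling; product quantified by C18 HPLC.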

For test [5], the system named is Flavobacterium sp. The test can be described thus: Inhibition of Flavobacterium sp. endo-beta-N-acetylglucosaminidase at 1uM after 5 mins by HPAEC-PED method. Put shortly: as §2
The next test concerns Mucor hiemalis. The test can be described thus: Inhibition of Mucor hiemalis endo-beta-N-acetylglucosaminidase upto 500 uM after 5 mins by HPAEC-PED method. The method, boiled down: as §1
The target in test [6] is T3, Endo-beta-N-acetylglucosaminidase (Arthrobacter protophormiae) (UniProt Q9ZB22).
T3 sequence (whole entry): T1 sequence (Q9ZB22 whole entry)
Nature of the test: Inhibition of Arthrobacter protophormiae endo-beta-N-acetylglucosaminidase upto 500 uM after 5 mins by HPAEC-PED method. Conditions: Glutamicibacter protophormiae. The method, boiled down: as §1

What is called IC50 is the concentration needed to halve the response being measured. Read a high IC50 as weaker potency in that assay. For the compound `CC1=N[C@@H]2[C@@H](O)[C@H](O[C@@H]3O[C@H](CO)[C@@H](O)[C@H](O)[C@@H]3O)[C@@H](CO)O[C@H]2S1`, the figures for the IC50 in test [1] and in test [2] were 80 µM and 38 µM, respectively. The outcome with Flavobacterium sp. [3] was inactive.

By inhibition is commonly meant the share of the control response that was lost under treatment. The low end stands for a weak effect, the high end for a strong effect. In the case of `CC1=N[C@@H]2[C@@H](O)[C@H](O[C@@H]3O[C@H](CO[C@H]4O[C@H](CO[C@H]5O[C@H](CO[C@H]6O[C@H](CO)[C@@H](O)[C@H](O)[C@@H]6O)[C@@H](O)[C@H](O)[C@@H]5O)[C@@H](O)[C@H](O[C@@H]5O[C@H](CO)[C@@H](O)[C@H](O[C@@H]6O[C@H](CO)[C@@H](O)[C@H](O)[C@@H]6O)[C@@H]5O)[C@@H]4O)[C@@H](O)[C@H](O[C@@H]4O[C@H](CO)[C@@H](O)[C@H](O)[C@@H]4O[C@@H]4O[C@H](CO)[C@@H](O)[C@H](O)[C@@H]4O[C@@H]4O[C@H](CO)[C@@H](O)[C@H](O)[C@@H]4O)[C@@H]3O)[C@@H](CO)O[C@H]2S1`, the IC50 was found to be 6 µM in test [1], 0.22 µM in test [2] and 0.42 µM in test [4]. Also, the inhibition in the test with Flavobacterium sp. [5] was found to be 75%.

Take `CC1=N[C@@H]2[C@@H](O)[C@H](O[C@@H]3O[C@H](CO[C@H]4O[C@H](CO)[C@@H](O)[C@H](O)[C@@H]4O)[C@@H](O)[C@H](O[C@@H]4O[C@H](CO)[C@@H](O)[C@H](O)[C@@H]4O)[C@@H]3O)[C@@H](CO)O[C@H]2S1`: the IC50 in test [1] was 64 µM; in test [2], 13 µM. For the same compound, the result in the test on Flavobacterium sp. [3] was inactive.

As for `CC1=N[C@@H]2[C@@H](O)[C@H](O)[C@@H](CO)O[C@H]2S1`, the result (in the test with Mucor hiemalis; in test [6]) was inactive.

The values above are taken from ChEMBL document CHEMBL1142421, “Synthesis and inhibitory activity of oligosaccharide thiazolines as a class of mechanism-based inhibitors for endo-beta-N-acetylglucosaminidases” (Bioorg Med Chem, 2008).
